Data set [1] has as its system Mycobacterium tuberculosis. Nature of the data set: Antimycobacterial activity against wild-type Mycobacterium tuberculosis H37Rv ATCC 27294 after 16 to 18 days by BACTEC 7H12B microdilution method. The class given is functional. For orientation: Broth dilution looks for growth in wells or tubes with falling amounts of substance.
Data set [2] deals with DNA gyrase subunit A/DNA gyrase subunit B (Mycobacterium tuberculosis (strain ATCC 25618 / H37Rv), UniProt P9WG45+P9WG47). In words: Inhibition of Mycobacterium tuberculosis H37Rv DNA gyrase holoenzyme-mediated supercoiling of pBR322 DNA after 90 mins by agarose gel electrophoresis.
Chain of DNA gyrase subunit A/DNA gyrase subunit B (P9WG45 whole entry): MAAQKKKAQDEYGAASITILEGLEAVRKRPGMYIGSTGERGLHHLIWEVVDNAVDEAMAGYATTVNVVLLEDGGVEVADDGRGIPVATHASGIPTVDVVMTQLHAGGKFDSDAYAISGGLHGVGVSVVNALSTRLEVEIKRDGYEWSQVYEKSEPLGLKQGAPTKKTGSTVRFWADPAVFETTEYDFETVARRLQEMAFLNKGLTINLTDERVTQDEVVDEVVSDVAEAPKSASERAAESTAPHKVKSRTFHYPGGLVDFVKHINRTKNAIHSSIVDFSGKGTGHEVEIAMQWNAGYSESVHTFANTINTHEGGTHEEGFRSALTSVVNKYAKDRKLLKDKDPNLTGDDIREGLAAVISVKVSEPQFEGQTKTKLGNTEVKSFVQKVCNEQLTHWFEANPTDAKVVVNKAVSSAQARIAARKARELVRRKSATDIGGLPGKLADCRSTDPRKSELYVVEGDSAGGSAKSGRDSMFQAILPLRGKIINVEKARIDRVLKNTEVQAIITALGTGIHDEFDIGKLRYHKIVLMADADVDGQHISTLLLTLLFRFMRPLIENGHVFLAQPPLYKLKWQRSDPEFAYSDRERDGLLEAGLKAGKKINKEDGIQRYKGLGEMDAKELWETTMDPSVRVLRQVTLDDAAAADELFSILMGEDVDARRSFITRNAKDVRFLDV
Chain of DNA gyrase subunit A/DNA gyrase subunit B (P9WG47 whole entry): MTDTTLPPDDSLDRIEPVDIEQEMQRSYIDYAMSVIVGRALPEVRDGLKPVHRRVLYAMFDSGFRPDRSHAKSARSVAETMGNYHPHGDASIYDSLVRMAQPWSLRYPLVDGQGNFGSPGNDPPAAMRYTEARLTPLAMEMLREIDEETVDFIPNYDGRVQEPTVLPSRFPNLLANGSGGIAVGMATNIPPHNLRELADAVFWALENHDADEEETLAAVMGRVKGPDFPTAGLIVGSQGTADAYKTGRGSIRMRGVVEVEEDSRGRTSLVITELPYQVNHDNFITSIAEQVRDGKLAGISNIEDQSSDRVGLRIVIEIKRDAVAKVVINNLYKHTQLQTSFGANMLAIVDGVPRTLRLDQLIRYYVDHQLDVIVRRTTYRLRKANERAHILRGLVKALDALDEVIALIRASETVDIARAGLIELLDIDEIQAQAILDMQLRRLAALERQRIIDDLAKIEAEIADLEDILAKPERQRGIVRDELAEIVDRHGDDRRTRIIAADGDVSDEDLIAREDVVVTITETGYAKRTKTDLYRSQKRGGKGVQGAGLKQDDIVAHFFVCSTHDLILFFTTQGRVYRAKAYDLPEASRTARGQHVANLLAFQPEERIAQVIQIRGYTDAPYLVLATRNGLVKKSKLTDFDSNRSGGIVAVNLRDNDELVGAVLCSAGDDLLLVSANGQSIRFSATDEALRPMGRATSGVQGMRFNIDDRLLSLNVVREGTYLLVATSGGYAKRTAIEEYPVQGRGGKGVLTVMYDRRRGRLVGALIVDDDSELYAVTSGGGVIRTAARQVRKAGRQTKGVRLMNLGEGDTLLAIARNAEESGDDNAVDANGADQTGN
Another data set addresses DNA gyrase subunit B (Mycobacterium smegmatis, UniProt P0C559). Nature of the data set: Inhibition of Mycobacterium smegmatis DNA gyrase-B ATPase activity. Set-up: species or system Mycolicibacterium smegmatis.
Data set [3] is described as follows: Octanol-sodium phosphate buffer partition coefficient, log D of the compound at 10 mM at pH 7.4 by shake-flask method. The class given is physicochemical.
Data set [4] deals with Voltage-gated inwardly rectifying potassium channel KCNH2 (Homo sapiens, UniProt Q12809). In words: Inhibition of human ERG by patch clamp electrophysiological analysis. (In general: The patch-clamp technique gives a direct electrical read-out from membranes.)
Chain of Voltage-gated inwardly rectifying potassium channel KCNH2 (Q12809 whole entry): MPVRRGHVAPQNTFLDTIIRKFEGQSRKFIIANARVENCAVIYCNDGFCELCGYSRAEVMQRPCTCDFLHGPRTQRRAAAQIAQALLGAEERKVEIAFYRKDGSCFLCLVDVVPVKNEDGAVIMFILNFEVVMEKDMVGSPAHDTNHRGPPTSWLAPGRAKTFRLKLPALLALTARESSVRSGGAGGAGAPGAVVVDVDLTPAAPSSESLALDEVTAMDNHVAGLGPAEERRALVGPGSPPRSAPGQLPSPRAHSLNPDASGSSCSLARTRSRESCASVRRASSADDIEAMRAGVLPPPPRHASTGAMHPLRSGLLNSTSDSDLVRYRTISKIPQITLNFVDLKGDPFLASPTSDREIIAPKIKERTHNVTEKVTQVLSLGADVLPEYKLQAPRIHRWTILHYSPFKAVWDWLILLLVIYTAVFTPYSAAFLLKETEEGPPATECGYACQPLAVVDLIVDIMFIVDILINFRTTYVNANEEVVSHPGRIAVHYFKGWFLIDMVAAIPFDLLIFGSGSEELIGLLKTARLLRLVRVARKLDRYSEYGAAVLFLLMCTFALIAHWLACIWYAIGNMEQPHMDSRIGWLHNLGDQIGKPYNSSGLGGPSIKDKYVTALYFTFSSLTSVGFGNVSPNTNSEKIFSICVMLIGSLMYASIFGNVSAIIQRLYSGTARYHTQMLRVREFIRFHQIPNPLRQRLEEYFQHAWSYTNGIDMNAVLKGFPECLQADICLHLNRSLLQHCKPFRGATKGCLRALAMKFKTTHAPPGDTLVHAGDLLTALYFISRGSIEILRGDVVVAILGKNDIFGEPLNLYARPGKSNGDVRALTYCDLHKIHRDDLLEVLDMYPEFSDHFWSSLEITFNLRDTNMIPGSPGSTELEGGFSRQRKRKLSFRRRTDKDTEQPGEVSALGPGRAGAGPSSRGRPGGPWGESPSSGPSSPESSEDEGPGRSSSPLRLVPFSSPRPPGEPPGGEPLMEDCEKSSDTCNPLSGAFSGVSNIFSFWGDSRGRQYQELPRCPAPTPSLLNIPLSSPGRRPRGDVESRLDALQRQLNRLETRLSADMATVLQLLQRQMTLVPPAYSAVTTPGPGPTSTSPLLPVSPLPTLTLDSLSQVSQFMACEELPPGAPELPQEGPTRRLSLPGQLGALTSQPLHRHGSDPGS
Data set [5] in a line: Apparent permeability from apical to basolateral side in human Caco2 cells. The class given is ADME, cell-based. As to conditions: Caco-2. In general terms: Passage across Caco-2 layers is used to estimate intestinal permeability.
A short description of data set [6]: Apparent permeability from basolateral to apical side in human Caco2 cells. The class given is ADME, cell-based. As to conditions: Caco-2.
Data set [7] in a line: Clearance in rat at 40 mg/kg, po and 5 mg/kg, iv by LC-MS/MS analysis. It is filed as ADME, organism-based. As to conditions: in vivo. A digest of the protocol: (§1)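 Rats were dosed with the 5% dextrose (pH 4−5) formulation, 5 mg/kg iv and 40 mg/kg po. Plasma was precipitated with acetonitrile and analysed by LC−MS/MS with a carbamazepine internal standard. Parameters were derived by noncompartmental analysis.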

The nature of data set [8]: Oral bioavailability in rat at 40 mg/kg by LC-MS/MS analysis. It is filed as ADME, organism-based. The following applies: in vivo. A digest of the protocol: as §1
Data set [9] deals with Mycobacterium tuberculosis. Nature of the data set: Antimycobacterial activity against Mycobacterium tuberculosis infected in aminobenzotriazole-pretreated BALB/c mouse chronic tuberculosis model assessed as reduction in log10CFU at 40 to 80 mg/kg, po bid for 20 days. It is filed as functional. The following applies: dose mg/kg 40-80. A digest of the protocol: (§2)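 Aerosol-infected BALB/c mice in BSL3, three per group. Treatment began 3 days (acute) or 4 weeks (chronic) after infection. ABT 100 mg/kg po in water was given 2 h before oral gavage of compound in 5% dextrose (pH 4−5 with acetic acid), 10 mL/kg, twice daily at 8 h intervals. Courses were 20 days (7 days/week) or 8 weeks (6 days/week). Lung homogenates were plated on 7H11 for cfu.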

For data set [10], the system named is Mycobacterium tuberculosis. Nature of the data set: Antimycobacterial activity against Mycobacterium tuberculosis infected in aminobenzotriazole-pretreated BALB/c mouse chronic tuberculosis model assessed as reduction in log10CFU at 40 to 80 mg/kg, po bid for 8 weeks. It is filed as functional, organism-based. The method, boiled down:
as §2

Data set [11] in a line: Fraction unbound in aminobenzotriazole-pretreated BALB/c mouse plasma infected with Mycobacterium tuberculosis by LC-MS/MS analysis. The class given is ADME, cell-free.
A short description of data set [12]: Ratio of fAUC in aminobenzotriazole-pretreated Mycobacterium tuberculosis infected BALB/c mouse at 20 mg/kg, po to MIC for wild-type Mycobacterium tuberculosis H37Rv ATCC 27294. A digest of the protocol:
(§3)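 PK was measured in infected, ABT-pretreated mice during efficacy dosing (oral, 5% dextrose pH 4−5) on day 18 or 19. Saphenous blood was taken at 5, 15 and 30 min and 1, 2, 4 and 6 h. Plasma was precipitated with acetonitrile and analysed by LC−MS/MS. AUC came from noncompartmental analysis; free AUC/MIC and %free T>MIC used the unbound fraction and MIC.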

Another data set concerns Mus musculus. In words: fT>MIC in BALB/c mouse infected with Mycobacterium tuberculosis at 20 mg/kg, po. A digest of the protocol: as §3
The test system of data set [13] is Mycobacterium tuberculosis. In words: Bactericidal activity against Mycobacterium tuberculosis infected in human THP1 cells at 1 ug/ml for 7 days. The class given is functional, THP-1. A digest of the protocol:
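Adherent THP-1 macrophages infected with Mtb were exposed to compound at 1 μg/mL for 7 days at 37 °C. Kill was expressed as log reduction versus the untreated control.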

Converted amounts (≈) assume the structure as drawn. The source made the active and inactive calls. No cut-off for these calls is given here. Where only a bound is given, the exact number is not on record here.

As usually defined, the MIC is the lowest concentration that inhibits growth of the organism. In general, IC50 refers to the point on the concentration scale where inhibition reaches its midpoint. Lower therefore signals greater potency. Broadly, the logD is the decadic logarithm of the distribution of all forms, ionised or not, between an organic phase and buffer at a given pH. A higher logD goes with higher lipophilicity. A word on the Papp A→B: it is how fast a substance crosses the layer from the apical side. The Papp B→A is the apparent permeability from the basolateral to the apical side of a cell layer. As usually defined, the bioavailability is the share of a dose that reaches the circulation, judged against a reference dose that is usually intravenous. The low end stands for poor availability, the high end for good availability. The fraction unbound is free concentration divided by total concentration.

Chain of DNA gyrase subunit B (P0C559 whole entry): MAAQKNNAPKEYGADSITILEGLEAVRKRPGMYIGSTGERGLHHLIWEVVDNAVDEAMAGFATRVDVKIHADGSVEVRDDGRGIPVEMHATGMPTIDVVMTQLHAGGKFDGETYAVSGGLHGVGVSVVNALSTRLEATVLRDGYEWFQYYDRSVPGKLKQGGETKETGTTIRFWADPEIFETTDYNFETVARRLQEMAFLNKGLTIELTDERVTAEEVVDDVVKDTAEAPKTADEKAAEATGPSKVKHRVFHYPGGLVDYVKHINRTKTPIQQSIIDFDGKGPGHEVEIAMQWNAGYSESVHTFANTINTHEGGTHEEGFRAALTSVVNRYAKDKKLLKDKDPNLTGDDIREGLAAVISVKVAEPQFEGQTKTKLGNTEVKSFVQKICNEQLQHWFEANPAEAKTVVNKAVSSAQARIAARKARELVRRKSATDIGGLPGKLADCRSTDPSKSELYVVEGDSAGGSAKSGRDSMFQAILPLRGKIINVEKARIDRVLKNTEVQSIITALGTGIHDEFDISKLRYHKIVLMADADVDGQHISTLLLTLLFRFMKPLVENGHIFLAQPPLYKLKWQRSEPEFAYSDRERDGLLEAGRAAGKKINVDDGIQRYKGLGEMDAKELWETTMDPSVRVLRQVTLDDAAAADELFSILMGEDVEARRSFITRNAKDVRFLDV

Compound `COc1ccc2ccc(=O)n(CCN3CCC(NCc4ccc5c(n4)NC(=O)CO5)CC3)c2n1` yielded an MIC in data set [1] of 0.25 µg/mL (≈ 0.538 µM). Moreover, the IC50 is 0.15 µM in data set [2], > 100 µM on DNA gyrase subunit B and 21 µM in data set [4]. Further, the logD at 10000 µM in [3] worked out at 0.8. Moreover, the apparent permeability from apical to basolateral (Papp A→B) in [5] came out at 1.1 ×10⁻⁶ cm/s. In addition, in data set [6], the Papp B→A was 25 ×10⁻⁶ cm/s.
Compound `COc1cnc2ccc(=O)n(CCN3CC[C@@H](NCc4ccc5c(n4)NC(=O)CO5)[C@@H](OC)C3)c2c1` registered an MIC in data set [1] of 0.13 µg/mL (≈ 0.263 µM). Also, in data set [3], the log distribution coefficient (logD) at 10000 µM was found to be 0.4. Moreover, the IC50 in data set [4] is > 100 µM.
`Cc1ncc(CN[C@@H]2CCN(CCn3c(=O)ccc4ccc(C#N)cc43)C[C@@H]2F)cc1C#N` displayed an MIC in data set [1] of 0.25 µg/mL (≈ 0.562 µM). The compound also had a logD at 10000 µM in data set [3] of 1.29. Further, the Papp A→B in data set [5] was 14.5 ×10⁻⁶ cm/s. Further, the Papp B→A in [6] was 13 ×10⁻⁶ cm/s.
In turn, `O=C(O)c1cn(C2CC2)c2cc(N3CCNCC3)c(F)cc2c1=O` [CIPROFLOXACIN] came in with an MIC in [1] of 0.25 µg/mL (≈ 0.754 µM).
On to `Cc1ncc(CNC2CCN(CCn3c(=O)ccc4c3ccc(=O)n4C)CC2)cc1C#N`, for which, in data set [1], the MIC is > 32 µg/mL. Further, the logD at 10000 µM in data set [3] was -0.6. Further, half-maximal inhibition in [4] (IC50) required 33 µM.
In the case of `CO[C@H]1/C=C/O[C@@]2(C)Oc3c(C)c(O)c4c(O)c(c(/C=N/N5CCN(C)CC5)c(O)c4c3C2=O)NC(=O)/C(C)=C\C=C\[C@H](C)[C@H](O)[C@@H](C)[C@@H](O)[C@@H](C)[C@H](OC(C)=O)[C@@H]1C` [RIFAMPIN], the MIC in data set [1] is 0.015 µg/mL (≈ 0.0182 µM).
In turn, `COc1cnc2ccc(=O)n(CCN3CC[C@@H](NCc4cnc(C)c(C#N)c4)[C@@H](OC)C3)c2c1` showed a minimal inhibitory concentration (MIC) in data set [1] of 0.06 µg/mL (≈ 0.13 µM). This compound yielded a logD at 10000 µM in data set [3] of 0.99. Besides, the Papp A→B in data set [5] was determined as 11.7 ×10⁻⁶ cm/s. The Papp B→A in [6] amounted to 9.9 ×10⁻⁶ cm/s. Moreover, the clearance in [7] worked out at 54 mL/min/kg. For the same compound, the bioavailability in [8] was found to be 73%.
Take `COc1cnc2ccc(=O)n(CCN3CCC(NCc4cnc(C)c(C#N)n4)CC3)c2c1`: the MIC in [1] stood at 0.5 µg/mL (≈ 1.15 µM). Further, the pH-dependent lipophilicity (logD) at 10000 µM in data set [3] came to 0.89. The compound also had a concentration for half-maximal inhibition (IC50) in [4] of 69 µM.
On the same counts, the results for `COc1cnc2ncc(=O)n(CCN3CCC(NCc4cnc(C)c(C#N)c4)CC3)c2c1` are 0.13 µg/mL (≈ 0.3 µM), 0.38 and > 100 µM.
In data set [1], `Cc1ncc(CN[C@@H]2CCN(CCn3c(=O)ccc4ncc(F)cc43)C[C@@H]2F)cc1C#N` displayed a minimum inhibitory concentration (MIC) of 0.25 µg/mL (≈ 0.57 µM). Further, the logD at 10000 µM in [3] turned out to be 0.92. The Papp A→B in [5] worked out at 17.7 ×10⁻⁶ cm/s. The basolateral-to-apical permeability (Papp B→A) in data set [6] came out at 15.4 ×10⁻⁶ cm/s. Further, the clearance in data set [7] was 30 mL/min/kg. For the same compound, the bioavailability in data set [8] is > 100%.
In the case of `Cc1ncc(CNC2CCN(CCn3c(=O)ccc4ccc(C#N)cc43)CC2)cc1C#N`, in [9], the log10cfu came to 0.5. The result in data set [10] was Active. Besides, the fraction unbound in [11] turned out to be 0.43. Besides, the fAUC/MIC in data set [12] was determined as 159. In the data set on Mus musculus, the “fT>MIC” value worked out at 58%. Further, it took 0.06 µg/mL (≈ 0.141 µM) to inhibit growth in [1] (MIC). The values for the half-inhibitory concentration (IC50) (in data set [2]; at DNA gyrase subunit B; in data set [4]) were 0.25 µM, > 100 µM and 26 µM, respectively. The compound further registered a logD at 10000 µM in [3] of 1.3. In data set [5], the Papp A→B came to 13.6 ×10⁻⁶ cm/s. Besides, the Papp B→A in data set [6] worked out at 7.4 ×10⁻⁶ cm/s. The clearance in [7] is 41 mL/min/kg. Moreover, the bioavailability in [8] is > 100%.
As for `COc1c(N2C[C@@H]3CCCN[C@@H]3C2)c(F)cc2c(=O)c(C(=O)O)cn(C3CC3)c12` [MOXIFLOXACIN], the MIC in data set [1] turned out to be 0.06 µg/mL (≈ 0.149 µM). The LCK in data set [13] was 2.3.
